The test system of assay [1] is Felis catus. The assay can be described thus: BMC-sensitive inhibitory effect on cat spinal neurons relative to that of GABA was expressed in vivo as relative potency; Greater activity. Type of assay: functional, organism-based.
Assay [2] deals with GABA-A receptor; anion channel. The assay can be described thus: In vitro inhibition of [3H]P4S binding to Gamma-aminobutyric acid receptor of rat brain synaptic membranes. Type of assay: cell membranes, Membrane.
Assay [3] addresses GABA-A receptor; anion channel. Nature of the assay: In vitro inhibition of [3H]THIP binding to Gamma-aminobutyric acid receptor in rat brain synaptic membranes. Type of assay: cell membranes, Membrane. The procedure, abridged: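 Radioligand 0.005 μM [3H]THIP; rat cortical synaptic membranes (0.8–1.2 mg protein) in 0.05 M Tris-citrate pH 7.1, triplicate, 15 min at 4 °C, analogue up to 100 μM. IC50 derived from displacement; three experiments averaged per concentration.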

Assay [4] addresses GABA-A receptor; anion channel. Nature of the assay: In vitro inhibition of [3H]GABA binding to rat brain synaptic membranes. Type of assay: cell membranes, Membrane. The procedure, abridged:
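Rat cerebral cortex synaptic membranes (0.8–1.2 mg protein) incubated in triplicate 15 min at 4 °C in 0.05 M Tris-citrate pH 7.1 with 0.005 μM [3H]GABA and analogue (up to 100 μM). Displacement used to derive IC50; each concentration mean of three experiments.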

For assay [5], the target named is T1, GABA transporter (Rattus norvegicus, UniProt P31647+P23978+P31646+P48056). Type of assay: functional, cell membranes, Brain, Membrane.
The target of assay [6] is Gamma-aminobutyric acid receptor subunit gamma-1 (Rattus norvegicus, UniProt P23574). Nature of the assay: In vitro inhibition of [3H]GABA binding to Gamma-aminobutyric acid receptor of rat brain synaptic membranes. Type of assay: cell membranes, Membrane.
Sequence of Gamma-aminobutyric acid receptor subunit gamma-1 (P23574 whole entry): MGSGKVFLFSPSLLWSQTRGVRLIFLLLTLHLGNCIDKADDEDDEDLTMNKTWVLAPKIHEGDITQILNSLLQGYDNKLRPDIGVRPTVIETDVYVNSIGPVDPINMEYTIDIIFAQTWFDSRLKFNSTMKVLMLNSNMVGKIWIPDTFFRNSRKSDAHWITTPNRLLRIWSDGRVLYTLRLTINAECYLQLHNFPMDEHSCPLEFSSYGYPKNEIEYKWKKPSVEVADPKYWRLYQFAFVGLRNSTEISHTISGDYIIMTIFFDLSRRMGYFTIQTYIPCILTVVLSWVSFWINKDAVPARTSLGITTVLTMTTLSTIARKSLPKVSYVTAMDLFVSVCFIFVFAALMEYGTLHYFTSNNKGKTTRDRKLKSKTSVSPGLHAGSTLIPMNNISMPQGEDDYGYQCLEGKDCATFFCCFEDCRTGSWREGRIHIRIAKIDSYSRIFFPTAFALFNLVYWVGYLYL
The test system of assay [7] is Felis catus. Nature of the assay: BMC-sensitive inhibitory effect on cat spinal neurons relative to that of GABA was expressed in vivo as relative potency; Less activity. Type of assay: functional, organism-based.
The target in assay [8] is T1, GABA transporter. Nature of the assay: In vitro inhibition of GABA uptake in rat brain synaptosomes.
Assay [9] has as its system Felis catus. Nature of the assay: In vivo BMC-sensitive inhibitory effect on cat spinal neurons relative to that of GABA; Equal activity. Type of assay: functional, organism-based.

SMILES strings stand for the structures. The source made the active and inactive calls. The rule behind the calls is not given here. Some results are limits rather than exact numbers.

What is called IC50 is the concentration at which inhibition is half-maximal. Read a low IC50 as greater potency in that assay. With `NCC1CC(=O)NO1` (racemic), the Relative potency result with Felis catus [1] was “Active”. Further, the IC50 in assay [2] came to 18 nM; in [3], 5 nM; in assay [4] it was 8 nM; against GABA transporter [5], 130000 nM.
As to `NC[C@@H]1CC(=O)NO1`, the Relative potency entry with Felis catus [1] is “Active”. Moreover, the IC50 in assay [6] is 4 nM; in [2], 8 nM; in [3] it was 3 nM; against GABA transporter [5] it was more than 500000 nM.
On to `NCc1cc(O)no1` [MUSCIMOL], for which the Relative potency entry in the assay with Felis catus [1] was “Active”. The same compound had an IC50 against GABA transporter [5] of 320000 nM.
`NCc1cc(=O)[nH]o1` [MUSCIMOL]: the values for the IC50 in assay [6], in [2] and in [3] were 6 nM, 6 nM and 5 nM, respectively.
On to `NC[C@H](O)CC(=O)O`, for which, in the assay on Felis catus [7], the Relative potency entry is “Partially active”. Also, the IC50 in assay [2] was 1900 nM; in [3], 300 nM; in assay [4] it was 1000 nM; against GABA transporter [8], 67000 nM.
`NC[C@@H](O)CC(=O)O`: the Relative potency entry with Felis catus [7] is “Partially active”. Further, the IC50 in assay [6] turned out to be 400 nM; in [2] it was 900 nM; in assay [3], 200 nM; at GABA transporter [5], 29000 nM.
Regarding `NC[C@H]1CC(=O)NO1`, in the assay with Felis catus [9], the Relative potency result is “Active”. Besides, on GABA transporter [8], the IC50 amounted to 70000 nM.
In the case of `NC[C@H]1CC(O)=NO1`, the 50% inhibitory concentration (IC50) was determined as 250 nM in assay [6], 540 nM in [2] and 140 nM in [3].
